Measurements: PMC3483595 (ChemMedChem, 2012)
Values after ≈ are worked out from the molar mass of the structure shown. Values joined by “and” are separate entries in the source; they are usually repeats but may differ in a detail not shown here. Identical values can stand only once. Like-named read-outs stand apart in the source and are kept apart here.

What was measured:
SecA ATPase = experiment: Kinetic experiments versus ATP; assay type: biochemical; details: low ATP concentrations, data not shown
F1F0-ATPase = F1F0-ATPase (Escherichia coli, UniProt P0ABB0+P0ABB4); experiment: F1F0-proton ATPase activity assay; assay type: biochemical; details: read-out: IC50, F1F0-ATPase; E. coli F1F0-proton ATPase in liposomes
Summary of the method: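 F1F0-ATPase from E. coli KY7485 membranes was partially purified by sucrose gradient and reconstituted into liposomes by dialysis. Released phosphate was read photometrically at 660 nm. Activity was expressed as % of the no-inhibitor control; at least triplicate.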

E. coli NR698 [1] = experiment: Plate assay of bacterial growth; assay type: cell-based; details: for MIC, E. coli NR698: plate assay, leaky mutant, overnight incubation
E. coli NR698 [2] = experiment: Liquid culture growth assay; assay type: cell-based; details: 50 µM, data not shown
B. subtilis 168 [3] = experiment: Bactericidal effect assay; assay type: cell-based; details: 100 µM, one-hour treatment, exponential-phase cells
Summary of the method: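 Exponential-phase cultures (OD600 0.5) in LB with 0.2% glucose were exposed to test compound, with water as the control, for 1 h at 37°C. Cultures were serially diluted and spread on LB plates. Surviving CFU were counted after overnight growth at 37°C, and the effect was expressed as the drop in log CFU. At least triplicate; standard error of the mean.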

E. coli MC4100 = experiment: Plate assay of bacterial growth; assay type: cell-based; details: wild-type, overnight incubation
Summary of the method: (§1)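 Exponential-phase cells (OD600 0.5) were mixed into LB with 0.2% glucose and 0.75% soft agar and poured as a lawn. Test compound (1 µL; water- or DMSO-dissolved) was spotted on the set surface and plates were incubated overnight at 37°C. The MIC was the concentration giving a clear growth-inhibition zone relative to the surrounding lawn.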

BsSecA intrinsic ATPase = BsSecA intrinsic ATPase (Bacillus subtilis, UniProt P28366); experiment: Intrinsic ATPase assay of full-length BsSecA; assay type: biochemical; details: read-out: IC50, BsSecA intrinsic ATPase; full-length B. subtilis SecA
Summary of the method: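 Full-length B. subtilis SecA was overexpressed from pT7div and purified, then used at 1.5 µg per 50 µL reaction in solution without membranes. Phosphate release was read at 660 nm and expressed as % remaining activity versus control; at least triplicate.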

B. subtilis 168 [4] = experiment: Plate assay of bacterial growth; assay type: cell-based; details: for MIC, B. subtilis 168: plate assay, overnight incubation
Summary of the method: as §1

[5] = tested on: SecA-dependent protein translocation; experiment: SecA-dependent in vitro translocation of proOmpA into membrane vesicles; assay type: biochemical, E. coli; details: read-out: IC50, in vitro translocation of proOmpA into membrane vesicles; 35S-labeled proOmpA
E. coli NR698 [6] = experiment: Bactericidal effect assay; assay type: cell-based; details: 100 µM, one-hour treatment, exponential-phase cells
EcN68 SecA ATPase = EcN68 SecA ATPase (Escherichia coli, UniProt P10408); experiment: biochemical; assay type: biochemical
[7] = cited from earlier work
[8] = molecular target: T1, EcSecA translocation ATPase (Escherichia coli, UniProt P10408); details: read-out: IC50, translocation ATPase of SecA; cited from earlier work
[9] = tested on: SecA-dependent protein translocation; details: read-out: IC50, in vitro protein translocation; cited from earlier work
EcSecA membrane ATPase = EcSecA membrane ATPase (Escherichia coli, UniProt P10408); experiment: Membrane ATPase assay of SecA with urea-washed BA13 membrane; assay type: biochemical; details: read-out: IC50, EcSecA membrane ATPase
Summary of the method: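 Purified full-length E. coli SecA (1.5 µg per 50 µL) was combined with 3 µg urea-washed membrane from E. coli BA13 (MC4100 secA13(am) supF(ts)). Phosphate was read at 660 nm and expressed as % of the no-inhibitor control; at least triplicate.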

[10] = molecular target: T1, EcSecA translocation ATPase; experiment: Translocation ATPase assay of SecA with membrane and proOmpA; assay type: biochemical; details: read-out: IC50, EcSecA translocation ATPase
Summary of the method: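 Purified full-length E. coli SecA (1.5 µg per 50 µL) was combined with 3 µg urea-washed BA13 membrane plus 1 µg purified proOmpA precursor. Reaction: 1.2 mM ATP, ovalbumin, Tris-HCl pH 7.6, KCl, NH4Cl, Mg(OAc)2, DTT, 40°C within the linear range. Released phosphate was read at 660 nm and expressed as % remaining activity versus control; at least triplicate.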

T1 sequence (P10408 whole entry): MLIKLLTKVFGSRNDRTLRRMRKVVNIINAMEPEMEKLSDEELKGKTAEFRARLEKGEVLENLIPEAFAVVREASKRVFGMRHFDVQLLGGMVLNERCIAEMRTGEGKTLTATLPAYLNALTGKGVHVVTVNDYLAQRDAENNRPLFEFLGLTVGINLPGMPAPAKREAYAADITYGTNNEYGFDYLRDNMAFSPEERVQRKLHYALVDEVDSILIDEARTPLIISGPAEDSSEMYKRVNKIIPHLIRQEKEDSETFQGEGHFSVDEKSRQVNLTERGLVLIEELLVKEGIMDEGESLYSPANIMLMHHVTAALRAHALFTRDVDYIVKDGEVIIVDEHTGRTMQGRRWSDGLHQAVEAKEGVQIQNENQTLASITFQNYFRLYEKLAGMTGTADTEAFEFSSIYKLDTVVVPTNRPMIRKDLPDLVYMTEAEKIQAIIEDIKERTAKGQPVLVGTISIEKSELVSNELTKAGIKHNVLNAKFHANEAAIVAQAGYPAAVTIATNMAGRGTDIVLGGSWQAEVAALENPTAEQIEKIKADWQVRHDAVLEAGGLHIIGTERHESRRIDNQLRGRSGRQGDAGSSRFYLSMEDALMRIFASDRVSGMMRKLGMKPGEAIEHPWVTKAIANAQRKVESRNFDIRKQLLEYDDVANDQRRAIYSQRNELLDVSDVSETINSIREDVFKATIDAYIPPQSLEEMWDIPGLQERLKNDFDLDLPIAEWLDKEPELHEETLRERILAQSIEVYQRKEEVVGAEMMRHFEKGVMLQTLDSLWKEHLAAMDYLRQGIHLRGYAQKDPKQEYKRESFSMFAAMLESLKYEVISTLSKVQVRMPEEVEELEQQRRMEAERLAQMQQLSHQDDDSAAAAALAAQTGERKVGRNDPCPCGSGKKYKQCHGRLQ
Sequence of EcN68 SecA ATPase (P10408 1-610): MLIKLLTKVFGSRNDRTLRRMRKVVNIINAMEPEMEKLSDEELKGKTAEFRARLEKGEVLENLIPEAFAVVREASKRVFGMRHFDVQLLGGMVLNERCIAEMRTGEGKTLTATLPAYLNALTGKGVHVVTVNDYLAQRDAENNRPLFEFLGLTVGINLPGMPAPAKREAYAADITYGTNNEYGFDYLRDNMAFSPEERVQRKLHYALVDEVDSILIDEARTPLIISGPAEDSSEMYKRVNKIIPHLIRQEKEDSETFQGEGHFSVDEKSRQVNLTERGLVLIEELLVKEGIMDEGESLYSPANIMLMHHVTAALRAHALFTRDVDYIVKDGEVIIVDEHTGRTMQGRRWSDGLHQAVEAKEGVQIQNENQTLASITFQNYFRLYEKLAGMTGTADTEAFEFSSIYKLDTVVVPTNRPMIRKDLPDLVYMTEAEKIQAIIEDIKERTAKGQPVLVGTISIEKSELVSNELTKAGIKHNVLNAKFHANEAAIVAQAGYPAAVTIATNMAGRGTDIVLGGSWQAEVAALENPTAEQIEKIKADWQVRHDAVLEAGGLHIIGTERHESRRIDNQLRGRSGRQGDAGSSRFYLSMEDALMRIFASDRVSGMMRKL
Sequence of BsSecA intrinsic ATPase (P28366 whole entry): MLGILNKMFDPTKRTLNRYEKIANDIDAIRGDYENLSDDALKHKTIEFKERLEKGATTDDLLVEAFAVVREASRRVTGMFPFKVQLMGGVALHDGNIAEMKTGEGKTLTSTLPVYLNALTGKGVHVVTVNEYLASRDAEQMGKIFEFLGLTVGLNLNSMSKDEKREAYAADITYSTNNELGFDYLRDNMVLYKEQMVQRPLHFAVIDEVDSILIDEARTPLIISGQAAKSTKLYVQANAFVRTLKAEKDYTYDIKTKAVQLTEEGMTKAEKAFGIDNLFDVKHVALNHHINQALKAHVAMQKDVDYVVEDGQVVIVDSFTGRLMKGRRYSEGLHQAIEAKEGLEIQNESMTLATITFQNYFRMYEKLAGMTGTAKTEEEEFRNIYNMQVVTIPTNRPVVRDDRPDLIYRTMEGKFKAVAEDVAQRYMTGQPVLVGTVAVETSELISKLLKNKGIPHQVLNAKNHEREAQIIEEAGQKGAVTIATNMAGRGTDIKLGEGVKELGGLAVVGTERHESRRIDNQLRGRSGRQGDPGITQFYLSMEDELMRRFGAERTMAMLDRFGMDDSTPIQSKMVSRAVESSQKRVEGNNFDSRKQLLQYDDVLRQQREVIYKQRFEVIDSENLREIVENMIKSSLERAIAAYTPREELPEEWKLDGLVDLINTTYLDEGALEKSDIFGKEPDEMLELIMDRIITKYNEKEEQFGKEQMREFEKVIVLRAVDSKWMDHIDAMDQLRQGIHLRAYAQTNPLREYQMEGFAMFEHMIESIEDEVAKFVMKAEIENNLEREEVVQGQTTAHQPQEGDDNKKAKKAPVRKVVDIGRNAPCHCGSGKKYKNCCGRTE
Sequence of EcSecA membrane ATPase (P10408 whole entry): as the sequence (P10408 whole entry) above

## O=C1OC2(c3cc(I)c(O)c(I)c3Oc3c2cc(I)c(O)c3I)c2c(Cl)c(Cl)c(Cl)c(Cl)c21 [RB, Rose Bengal]
SecA ATPase
  Mode of inhibition against ATP: competitive inhibitors against ATP
F1F0-ATPase
  IC50: ~10 µM
E. coli NR698 [1]
  MIC, E. coli NR698: 3.1 µM (≈ 3.02 µg/mL)
E. coli NR698 [2]
  Inhibition of growth in liquid culture: completely inhibits
B. subtilis 168 [3]
  Decrease of cell survival (CFU): ~8 log units
E. coli MC4100
  MIC, E. coli MC4100: >1000 µM
BsSecA intrinsic ATPase
  IC50: 7 µM
B. subtilis 168 [4]
  MIC, B. subtilis 168: 3.1 µM (≈ 3.02 µg/mL)
[5]
  IC50: 0.25 µM and ~0.25 µM
E. coli NR698 [6]
  Decrease of cell survival (CFU): about 10 log units

## O=C1OC2(c3ccccc31)c1cc(Br)c(O)c(Br)c1Oc1c2cc(Br)c(O)c1Br [EY, Eosin Y]
E. coli NR698 [1]; Escherichia coli, NR698, read-out: MIC, E. coli NR698
  MIC: 1000 to 2500 µM (≈ 648 to 1620 µg/mL)
EcN68 SecA ATPase
  IC50: 25 µM
B. subtilis 168 [4]; Bacillus subtilis, 168, read-out: MIC, B. subtilis 168
  MIC: 2500 µM (≈ 1620 µg/mL)

## C/C=C/[C@H]1C(C)=C[C@H]2C[C@H](C)[C@H](O)C[C@H]2[C@]1(C)/C=C(C)/C=C/C(=O)O [pannomycin]
[7]
  MIC, antibacterial activity: mM range

## [N-]=[N+]=[N-].[Na+] [Sodium azide]
[8]
  IC50: 5000 µM
EcN68 SecA ATPase; at concentrations as high as 10 mM, cf. Table 1 EcN68
  Inhibition of the intrinsic ATPase of SecA: not inhibited
[9]
  IC50: 600 µM

## O.O=C([O-])c1ccccc1-c1c2cc(I)c(=O)c(I)c-2oc2c(I)c([O-])c(I)cc12.[Na+].[Na+] [EB, Erythrosin B]
EcSecA membrane ATPase
  IC50: 12 µM
SecA ATPase
  Mode of inhibition against ATP: competitive inhibitors against ATP
[10]
  IC50: 10 µM
F1F0-ATPase
  IC50: ~30 µM
E. coli NR698 [1]
  MIC, E. coli NR698: 250 to 500 µM
E. coli MC4100
  MIC, E. coli MC4100: >10000 µM
BsSecA intrinsic ATPase
  IC50: 70 µM
B. subtilis 168 [4]
  MIC, B. subtilis 168: 250 to 500 µM
[5]
  IC50: 4 µM

## O=C([O-])c1ccccc1-c1c2ccc(=O)c(I)c-2oc2c(I)c([O-])ccc12.[Na+].[Na+] [DI, Diiodofluorescein]
E. coli MC4100
  MIC, E. coli MC4100: >3000 µM
B. subtilis 168 [4]
  MIC, B. subtilis 168: 1000 µM

## Dinitrofluorescein [DN]
E. coli NR698 [1]
  MIC, E. coli NR698: 10000 to 20000 µM
B. subtilis 168 [4]
  MIC, B. subtilis 168: 10000 µM
